# Compound activity deposited in PubChem by Broad Institute.
# The list is not random: actives were taken first. Their share in the collection is about 0.86%.
# Rtt109 Vps75 = C. albicans Rtt109 histone acetyltransferase inhibition | purified Rtt109/Vps75, ThioGlo CoA-SH fluorescence, 4 h | inhibition, % at 34.9 µM | Q5AAJ8 | actives 0.16% (n = 330,000);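 active means inhibition of at least 50% in every replicate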
# Target sequence (Q5AAJ8 whole entry, looked up): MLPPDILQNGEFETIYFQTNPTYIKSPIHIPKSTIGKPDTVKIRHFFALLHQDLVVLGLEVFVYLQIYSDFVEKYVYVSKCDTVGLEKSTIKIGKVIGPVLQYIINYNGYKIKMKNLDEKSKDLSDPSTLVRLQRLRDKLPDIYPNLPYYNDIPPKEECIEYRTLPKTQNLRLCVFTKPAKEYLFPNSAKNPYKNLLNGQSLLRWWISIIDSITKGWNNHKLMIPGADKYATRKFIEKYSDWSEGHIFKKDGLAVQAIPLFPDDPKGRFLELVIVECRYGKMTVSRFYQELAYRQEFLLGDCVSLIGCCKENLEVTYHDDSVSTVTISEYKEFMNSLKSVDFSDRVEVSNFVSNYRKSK
# AF4-AF9 inh = blocks AF4 peptide binding to human AF9; P42568; AlphaScreen, biotin-AF4 peptide binding to FLAG-AF9; inhibition, % at 10 µM; actives 0.47% (n = 350,000); AID 651704;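 active means every replicate reaching a set inhibition limit, whatever the replicate mean, cut at about 25% in these data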;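 further: 0% = plate neutral control median and 100% = total signal loss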
# S100A4 inh HTS = inhibitors of human S100A4 binding to myosin IIA peptide; actives 0.14% (n = 360,000); inhibition, % at 10.7 µM; S100A4/TAMRA-MyoIIA peptide fluorescence polarization; AID 652163;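 active means mean inhibition of at least 70% across replicates, with every replicate also reaching that level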
# Target sequence (P26447 whole entry, looked up): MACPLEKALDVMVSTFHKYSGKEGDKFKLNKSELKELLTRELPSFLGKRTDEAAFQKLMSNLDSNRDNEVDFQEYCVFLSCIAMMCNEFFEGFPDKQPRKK
#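 assay system = human S100A4 monomer with TAMRA-labelled myosin IIA peptide | also added = labelled myosin peptide probe, 5 nM | incubation = 5 min between mix addition and reading | control set = DMSO and TFP controls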
# miR-122 sensor = miR-122 inhibition in Huh7 cells; AID 602342; Huh7 miR-122 Renilla luciferase sensor, 48 h; neutral wells = 0, positive control = 100; activation (reporter increase), % at 12.5 µM; actives 0.3% (n = 340,000);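 active means mean replicate activation score at least 90 and every replicate individually at or above 90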;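 further: higher luciferase means less miR-122 activity so hits act as miR-122 inhibitors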
# ERAP1 inh = ERAP1 (human) enzyme inhibition; recombinant ERAP1, Leu-AMC fluorescence, 60 min; AID 652197; actives 0.15% (n = 340,000); Q9NZ08; inhibition, % at 10.7 µM;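 active means mean replicate inhibition of at least 30%, or all replicates individually reaching that 30% level; inactive means mean below 30% and not every replicate reaching it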;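 further: 0% = neutral control wells and 100% = L-leucinethiol positive control wells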
# * marks the source's active call; other numbers are inactive results; x = no result given; [ ] = another dose, or the depositor's remark.
SMILES,Rtt109 Vps75,AF4-AF9 inh,S100A4 inh HTS,miR-122 sensor,ERAP1 inh
COc1cccc(C2(c3cccc(OC)c3)CC2C(=O)Nc2ccc(F)cc2)c1 (stereo unspecified),-17,1,7,108*,1
C[C@H](CO)N1C[C@H](C)[C@H](CN(C)Cc2ccccc2)Oc2ccc(NS(=O)(=O)c3cn(C)cn3)cc2C1=O,x,0,10,-9[16.7 µM],-1
COc1ccc(C)cc1S(=O)(=O)NC1CCCC1,-14,x,x,170*,x
CO[C@H]1CN(C)C(=O)c2cc(NS(=O)(=O)c3ccccc3F)ccc2OC[C@@H](C)NC[C@H]1C,x,-2,-4,-7[16.7 µM],-2
COc1ccc(CNCCC(c2ccccc2)c2ccc3c(c2)OCO3)cc1 (stereo unspecified),15,25*,1,16,8
COC(=O)[C@@H]1[C@@H](CO)[C@@H]2Cn3c(ccc(C4=CCCCC4)c3=O)[C@@H]2N1CC1CCCCC1,x,4,x,-8[16.7 µM],x
Cc1ccc(N(Cc2ccco2)C(=O)c2ccc(N3CCCCC3)c([N+](=O)[O-])c2)cc1,13,10,-1,165*,9
C/C(=N\Nc1cc(C)nc(-c2ccccc2O)n1)c1ccccc1,5,16,2,5,0
CCN(Cc1ccc(OC)c(F)c1)C(=O)C1CCCO1 (stereo unspecified),8,-4,0,-2,50*
CCOc1ccc(-c2cccc(NS(=O)(=O)c3ccccc3[N+](=O)[O-])c2)nn1,5,-2,-3,2,0
Cc1nc(CC(C)C)cc(C(=O)N2CCCC(CNS(=O)(=O)c3cccs3)C2)n1 (stereo unspecified),60*,-10,1,x,-3
O=C(C(c1ccccc1)c1ccccc1)N1CCOCC1,-7,x,x,213*,x
C=C(C)CN(CC)C(=O)COc1ccc(S(=O)(=O)Nc2ccc(OC)cc2)cc1,-7,x,x,186*,x
COc1ccccc1NS(=O)(=O)c1cc(NC(=O)c2sccc2C)ccc1N1CCOCC1,28,-15,-5,84,-2
CCCC#Cc1cnc2c(c1)C(=O)N([C@@H](C)CO)C[C@@H](C)[C@@H](CN(C)C(=O)c1cnccn1)O2,x,-8,23,10[16.7 µM],1
Cc1cccc(NS(=O)(=O)c2cc3c4c(c2)CCC(=O)N4CCC3)c1,5,-2,-3,181*,4
CCC(C)c1ccc(NC(=S)NCc2cccs2)cc1 (stereo unspecified),-5,x,x,174*,x
CC1CCN(C(=O)Cc2nn(C)c(=O)c3ccccc23)CC1,-2,x,x,0,x
C[C@@H]1CN([C@@H](C)CO)C(=O)c2cc(NS(=O)(=O)c3ccc(F)cc3)ccc2O[C@@H](C)CCCCO[C@H]1CN(C)C(=O)Nc1ccccc1,x,x,x,8[16.7 µM],x
Cc1[nH]c2ccccc2c1N=Nc1ccc(F)cc1,-7,30*,-1,x,4
O=C1CCN(Cc2ccccc2)CCN1[C@H](CO)Cc1ccccc1,-2,x,x,-8,x
COc1ccc2c3c([nH]c2c1)[C@H](CO)N(S(C)(=O)=O)CC31CCN(Cc2cccc(F)c2)CC1,x,36*,x,x,x
C[C@H]1CN([C@@H](C)CO)C(=O)c2cc(C3=CCCC3)cnc2O[C@H]1CN(C)Cc1ccccn1,x,-5,-2,-19[16.7 µM],3
Cc1cccc(-c2nnc(-c3cccc4ccccc34)o2)c1,8,0,-3,146*,-3
Cc1ccc(S(=O)(=O)Nc2ccc3c(c2)CC(=O)N([C@@H](C)CO)C[C@@H](C)[C@H](CN(C)C(=O)NC2CCCCC2)O3)cc1,x,-1,-5,1[16.7 µM],1
SMILES,Rtt109 Vps75,AF4-AF9 inh,S100A4 inh HTS,miR-122 sensor,ERAP1 inh
O=C1c2ccccc2C(=O)c2c1cccc2N(CCO)CCO,7,28*,-7,-4,1
COc1ccc2c3c(n(C)c2c1)[C@@H](CO)N(Cc1ccncc1)CC31CCN(C(=O)C2CCCC2)CC1,x,-2,3,x,4
C#CCOCCOCCOCCNc1nc(N2CCN(C(=O)C([C@@H](C)O)n3cc([C@@H](N)CCCCN)nn3)CC2)nc(N2CCN(C(=O)[C@H](CCCCN)n3cc([C@@H](N)CC(N)=O)nn3)CC2)n1 (stereo partly specified),91*,45*,4,x,-6
Cc1cc(C)n(CC(O)CN(c2ccccc2)S(=O)(=O)c2ccccc2)n1 (stereo unspecified),-3,x,x,5,x
C[C@H](CO)N1C[C@H](C)[C@H](CN(C)Cc2ccc(-c3ccccc3)cc2)OCc2cn(nn2)CCCC1=O,x,x,x,2[16.7 µM],x
COc1cccc(/C=N/N2CCN(c3ccccc3OC)CC2)c1,9,x,x,-4,x
Cc1ccccc1S(=O)(=O)N1CC[C@@H]2[C@@H](CO)Nc3ccc(-c4ccc(F)cc4)cc3[C@@H]21,x,x,x,157*[16.7 µM],x
COc1ccc(Br)cc1S(=O)(=O)Nc1ncccc1C,2,-1,4,x,1
C[C@@H]1CCCCO[C@H](CN(C)C(=O)c2ccncc2)[C@@H](C)CN([C@@H](C)CO)C(=O)c2cc(NC(=O)c3ccccc3)ccc2O1,x,-3,-16,8[16.7 µM],0
CC(=O)Nc1nonc1-n1nnc(C(=O)NCc2ccccc2)c1C,-16,x,x,266*,x
CC(C)c1ccc(N2C(=O)C(Cl)=C(N3CCOCC3)C2=O)cc1,12,38*,-4,-13,3
Cc1ccc(-c2nc(CSCC(=O)NCCN3CCN(Cc4ccccc4)CC3)c(C)o2)cc1,28,x,x,170*,x
CCCC#Cc1ccc2c(c1)O[C@@H](CN(C)Cc1cccnc1)[C@@H](C)CN([C@H](C)CO)S2(=O)=O,x,3,5,1[16.7 µM],4
CC(=O)N1[C@@H]2c3cccc(=O)n3C[C@@H]2[C@@H](CO)[C@@H]1C(=O)NCc1ccc(F)cc1,x,1,2,-2[16.7 µM],-1
O=C(Cc1ccncc1)NCC[C@@H]1CC[C@@H](NC(=O)C2CCOCC2)[C@@H](CO)O1,x,-1,102*,x,0
C[C@H]1CN([C@@H](C)CO)C(=O)c2cccc(NC(=O)c3ccncc3)c2O[C@@H]1CN(C)CC1CCCCC1,x,11,-2,91*[16.7 µM],2
Cc1nc(NCc2ccco2)c2c(C)c(C)sc2n1,-4,x,x,129*,x
C[C@@H]1CN([C@@H](C)CO)S(=O)(=O)c2ccc(-c3ccccc3)cc2O[C@H]1CN(C)Cc1cccc(F)c1,x,-1,143*,24[16.7 µM],-4
Cc1cccc(-c2n[nH]c(S(C)(=O)=O)c2C#N)c1,0,97*,12,x,0
CCOc1ccc(-c2cccc(NS(=O)(=O)c3cc([N+](=O)[O-])ccc3C)c2)nn1,-4,0,-2,130*,0
COc1ccc2c3c([nH]c2c1)[C@H](CO)N(C(=O)NC(C)C)CC31CN(Cc2ccc(F)cc2)C1,x,31*,5,x,0
O=C1C=C(N(CCO)Cc2ccccc2)c2ccccc2C1=O,1,x,x,-2,x
C[C@@H]1CN([C@@H](C)CO)S(=O)(=O)c2ccc(/C=C/c3ccccc3)cc2O[C@@H]1CN(C)CC1CC1,x,24,-1,-4[16.7 µM],3
